Experiments:
[1] = target: NS3 protease (Hepatitis C virus subtype 1b, UniProt Q0ZMF1, R155K); assay: Inhibition of Hepatitis C virus genotype 1b NS3/4A protease R155K mutant assessed as substrate cleavage using Ac-C(Eu)DDMEEAbu(COO)ASK(QSY7)-amide as substrate incubated for 30 mins prior to substrate addition by time-resolved fluorescence assay
[2] = target: NS3 protease (Hepatitis C virus subtype 1b, UniProt Q0ZMF1, D168Y); assay: Inhibition of Hepatitis C virus genotype 1b NS3/4A protease D168Y mutant assessed as substrate cleavage using Ac-C(Eu)DDMEEAbu(COO)ASK(QSY7)-amide as substrate incubated for 30 mins prior to substrate addition by time-resolved fluorescence assay
[3] = Inhibition of Hepatitis C virus genotype 3a NS3/4A protease assessed as substrate cleavage using Ac-C(Eu)DDMEEAbu(COO)ASK(QSY7)-amide as substrate incubated for 30 mins prior to substrate addition by time-resolved fluorescence assay; design: species or system Hepatitis C virus subtype 3a
[4] = target: NS3 protease (Hepatitis C virus subtype 1b, UniProt Q0ZMF1, A156V); assay: Inhibition of Hepatitis C virus genotype 1b NS3/4A protease A156V mutant assessed as substrate cleavage using Ac-C(Eu)DDMEEAbu(COO)ASK(QSY7)-amide as substrate incubated for 30 mins prior to substrate addition by time-resolved fluorescence assay
[5] = Inhibition of Hepatitis C virus genotype 1b NS3/4A protease assessed as substrate cleavage using Ac-C(Eu)DDMEEAbu(COO)ASK(QSY7)-amide as substrate incubated for 30 mins prior to substrate addition by time-resolved fluorescence assay; design: species or system Hepatitis C virus subtype 1b
[6] = target: NS3 protease (Hepatitis C virus subtype 1b, UniProt Q0ZMF1, A156T); assay: Inhibition of Hepatitis C virus genotype 1b NS3/4A protease A156T mutant assessed as substrate cleavage using Ac-C(Eu)DDMEEAbu(COO)ASK(QSY7)-amide as substrate incubated for 30 mins prior to substrate addition by time-resolved fluorescence assay
[7] = system: Hepatitis C virus; assay: Antiviral activity against Hepatitis C virus genotype 1b infected in HuH7 cells assessed as reduction in replicon RNA level after 72 hrs by TaqMan-based RT-PCR analysis in presence of 10% FBS; format: functional, organism-based, Hepacivirus hominis; conditions: Huh-7, 72 h
[8] = AUC in rat at 5 mg/kg, po; format: ADME, organism-based; design: dose 5 mg/kg, route oral; conditions: plasma
Outline: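 Rats were dosed orally at 5 mg/kg, with the compound given in methyl cellulose vehicle.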

[9] = system: Hepatitis C virus; assay: Antiviral activity against Hepatitis C virus genotype 3a infected in HuH7 cells assessed as reduction in replicon RNA level after 72 hrs by TaqMan-based RT-PCR analysis in presence of 10% FBS; format: functional, organism-based, Hepacivirus hominis; conditions: Huh-7, 72 h

SMILES | IC50 [1] | IC50 [2] | IC50 [3] | IC50 [4] | IC50 [5] | IC50 [6] | EC50 [7] | AUC [8] | EC50 [9]
C=C[C@@H]1C[C@]1(NC(=O)[C@@H]1C[C@@H]2CN1C(=O)[C@H](C1CCCCC1)NC(=O)O[C@@H]1C[C@H]1CCCCCc1c(nc3ccccc3c1OCCCN1CCOCC1)O2)C(=O)NS(=O)(=O)C1(C)CC1 | 0.27 nM | 1.01 nM | 1.9 nM | 0.98 nM | 0.01 nM | 3.09 nM |  |  | 
C=C[C@@H]1C[C@]1(NC(=O)[C@@H]1C[C@@H]2CN1C(=O)[C@H](C(C)(C)C)NC(=O)O[C@@H]1C[C@H]1CCCCCc1c(nc3ccccc3c1O[C@@H]1C[C@H]3CC[C@@H](C1)N3CCOC)O2)C(=O)NS(=O)(=O)C1(C)CC1 | 0.28 nM | 1.45 nM | 4.7 nM | 0.86 nM | 0.02 nM | 1.25 nM |  |  | 
C=C[C@@H]1C[C@]1(NC(=O)[C@@H]1C[C@@H]2CN1C(=O)[C@H](C1CCCCC1)NC(=O)O[C@@H]1C[C@H]1CCCCCc1c(nc3ccccc3c1OC1CCN(C)CC1)O2)C(=O)NS(=O)(=O)C1(C)CC1 | 0.06 nM | 0.29 nM | 0.71 nM | 0.91 nM | 0.02 nM | 0.84 nM | 0.25 nM | 2700 nM·h | 3.1 nM
C=C[C@@H]1C[C@]1(NC(=O)[C@@H]1C[C@@H]2CN1C(=O)[C@H](C1CCCCC1)NC(=O)O[C@@H]1C[C@H]1CCCCCc1c(nc3ccccc3c1O[C@H]1C[C@H]3CC[C@@H](C1)N3CCOC)O2)C(=O)NS(=O)(=O)C1(C)CC1 | 0.05 nM | 0.19 nM | 0.28 nM | 0.36 nM | 0.02 nM | 0.35 nM |  |  | 
C=C[C@@H]1C[C@]1(NC(=O)[C@@H]1C[C@@H]2CN1C(=O)[C@H](C1CCCCC1)NC(=O)O[C@@H]1C[C@H]1CCCCCc1c(nc3ccccc3c1OC1CCN(CC)CC1)O2)C(=O)NS(=O)(=O)C1(C)CC1 | 0.11 nM | 0.21 nM | 0.41 nM | 0.66 nM | 0.03 nM | 0.91 nM | 0.53 nM | 2300 nM·h | 5.2 nM
C=C[C@@H]1C[C@]1(NC(=O)[C@@H]1C[C@@H]2CN1C(=O)[C@H](C(C)(C)C)NC(=O)O[C@@H]1C[C@H]1CCCCCc1c(nc3ccccc3c1O[C@@H]1C[C@H]3CC[C@@H](C1)N3CC)O2)C(=O)NS(=O)(=O)C1(C)CC1 | 0.12 nM | 0.57 nM | 1.2 nM | 0.41 nM | 0.02 nM | 0.46 nM |  |  | 
C=C[C@@H]1C[C@]1(NC(=O)[C@@H]1C[C@@H]2CN1C(=O)[C@H](C1CCCCC1)NC(=O)O[C@@H]1C[C@H]1CCCCCc1c(nc3ccccc3c1OC1CCN(CCS(C)(=O)=O)CC1)O2)C(=O)NS(=O)(=O)C1(C)CC1 | 0.21 nM | 2.1 nM | 5.18 nM | 3.76 nM | 0.02 nM | 5.21 nM |  |  | 
C=C[C@@H]1C[C@]1(NC(=O)[C@@H]1C[C@@H]2CN1C(=O)[C@H](C1CCCCC1)NC(=O)O[C@@H]1C[C@H]1CCCCCc1c(nc3ccccc3c1OC1CCNCC1)O2)C(=O)NS(=O)(=O)C1(C)CC1 | 0.02 nM | 0.09 nM | 0.12 nM | 0.24 nM | 0.01 nM | 0.21 nM | 0.21 nM | 10 nM·h | 7.8 nM
C=C[C@@H]1C[C@]1(NC(=O)[C@@H]1C[C@@H]2CN1C(=O)[C@H](C1CCCCC1)NC(=O)O[C@@H]1C[C@H]1CCCCCc1c(nc3ccccc3c1O[C@H]1C[C@H]3CC[C@@H](C1)N3)O2)C(=O)NS(=O)(=O)C1(C)CC1 | 0.02 nM | 0.05 nM | 0.11 nM | 0.13 nM | 0.01 nM | 0.08 nM |  |  | 
C=C[C@@H]1C[C@]1(NC(=O)[C@@H]1C[C@@H]2CN1C(=O)[C@H](C1CCCCC1)NC(=O)O[C@@H]1C[C@H]1CCCCCc1c(nc3ccccc3c1OC1CCN(CCF)CC1)O2)C(=O)NS(=O)(=O)C1(C)CC1 | 0.13 nM | 1.3 nM | 2.13 nM | 1.67 nM | 0.01 nM | 2.15 nM |  |  | 

Reference: ChEMBL document CHEMBL3120153, “Novel Quinoline-Based P2-P4 Macrocyclic Derivatives As Pan-Genotypic HCV NS3/4a Protease Inhibitors” (ACS Med Chem Lett, 2014)
